m-calpain inh: inhibitors of pig calpain II | purified calpain II, fluorogenic peptide substrate, 30 min | inhibition, % at 16 µM | 220,000 compounds, 0.37% hits | AID 1236;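 active = inhibition above about 50%, limit read from the data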
Rad51 HR inh: blocks human Rad51 in homologous recombination | 200,000 compounds, 0.085% hits | AID 1385 | Q06609 | inhibition, % at 10 µM | hRad51 DNA strand exchange, fluorescence dequenching;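 active = inhibition above 40% at the single screening dose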;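 also: 0% = DMSO control wells and 100% = blanks with heterologous ssDNA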
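Material: Human Rad51 nucleoprotein filaments preassembled on unlabelled ssDNA | Also added: Labelled 47-mer dsDNA for strand exchange | Dosing: Single dose, 10 µM final compound | Schedule: 30-min compound preincubation and 15-min exchange, both room temperature | Technique: Fluorescence dequenching at 485/520 nm | Measure: Percent inhibition relative to plate controls and blanks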
Efa HMGR inh: blocks class II HMG-CoA reductase of Enterococcus faecalis. AID 1066. inhibition, % at 10 µM. 190,000 compounds, 0.41% hits. purified E. faecalis HMGR, NADPH absorbance 340 nm kinetic;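 active = inhibition above a set limit, the median over all tested compounds plus 3 SD, cut at about 9.5% in these data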;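 also: enzyme runs in reverse so mevalonate oxidation gives rising NADPH absorbance; 0% = complete reaction with DMSO and 100% = background rate lacking mevalonate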
PMI act hi M6P: increases human PMI activity with near-saturating mannose 6-phosphate | P34949 | 190,000 compounds, 0.34% hits | coupled PMI enzyme assay, resazurin fluorescence, 20 min; hits give high values; 1 = untreated enzyme, 0 = substrate-free blank | activation factor at 20 µM;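 active = activation factor of 2 or more at 20 µM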
Target sequence (P34949 whole entry, looked up): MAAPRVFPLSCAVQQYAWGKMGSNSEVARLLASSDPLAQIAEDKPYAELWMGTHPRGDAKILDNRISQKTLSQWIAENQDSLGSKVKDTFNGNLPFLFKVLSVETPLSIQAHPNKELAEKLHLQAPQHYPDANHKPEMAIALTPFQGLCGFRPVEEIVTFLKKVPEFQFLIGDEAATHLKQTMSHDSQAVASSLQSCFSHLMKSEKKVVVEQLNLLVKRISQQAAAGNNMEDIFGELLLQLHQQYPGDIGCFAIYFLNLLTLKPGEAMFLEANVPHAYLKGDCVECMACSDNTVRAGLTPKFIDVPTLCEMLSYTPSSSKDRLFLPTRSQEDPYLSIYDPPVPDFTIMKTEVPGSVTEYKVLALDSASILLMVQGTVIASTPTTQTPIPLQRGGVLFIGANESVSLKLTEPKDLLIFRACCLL
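Test system: human phosphomannose isomerase with PGI, G6PDH, diaphorase coupling enzymes; amount: 15 ng/mL PMI; incubation: enzyme reaction with compound 20 min at room temperature; technique: resorufin fluorescence (Ex 544/Em 590 nm) from resazurin via diaphorase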
PMI activator: phosphomannose isomerase (human) activation; 190,000 compounds, 0.005% hits; purified human PMI, coupled resazurin fluorescence, 20 min; hits give high values; 1 = vehicle control, 0 substrate-free wells; activation factor at 20 µM; AID 1214; P34949;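 active = activation factor of 2 or more at 20 µM, relative to plate controls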
Numbers without * were called inactive. Only some compounds are listed: those with a hit (about 1.1% of all), similar ones and a draw of the others.

S=C1NC2(CCCCC2)NN1c1ccccc1 was read as m-calpain inh 7.8, Efa HMGR inh -2.5, PMI act hi M6P 2.9* and PMI activator 1.8.
CCCc1nc(SCC(=O)c2ccccc2)c2c(=O)n(C)c(=O)n(C)c2n1 was read as m-calpain inh 52.7*, Rad51 HR inh -2.9, Efa HMGR inh -5.1, PMI act hi M6P 0.9 and PMI activator 0.8.
Fc1ccc(-c2n[nH]c(=S)c3ccccc23)cc1 was read as m-calpain inh 1.7, Rad51 HR inh 10.4, Efa HMGR inh 0.1, PMI act hi M6P 2.4* and PMI activator 1.8.
`N#CC(C#N)=Cc1cc2ccccc2nc1N1CCOCC1` gave m-calpain inh -29.7, Rad51 HR inh -4.6, Efa HMGR inh 14.0*, PMI act hi M6P 0.7 and PMI activator 0.8.
`COc1cc(CN2CCN(c3ccc(C)cc3)CC2)cc([N+](=O)[O-])c1O` gave m-calpain inh -6.4, Rad51 HR inh 117.2*, Efa HMGR inh 2.7, PMI act hi M6P 0.9 and PMI activator 0.9.
CCCC(=O)Nc1nc(C)c(-c2csc(Nc3ccccc3OC)n2)s1 was read as m-calpain inh -37.1, Rad51 HR inh 2.0, Efa HMGR inh 1.6, PMI act hi M6P 0.8 and PMI activator 0.7.
Screening Cc1cc(O)c(/C=N/Nc2ccc(F)cc2)c(=O)o1 returned m-calpain inh 26.0, Rad51 HR inh -17.3, Efa HMGR inh -1.4, PMI act hi M6P 2.3* and PMI activator 1.7.
CN(C)C(=O)CSc1n[nH]c(=O)[nH]c1=O was read as m-calpain inh 5.7, Rad51 HR inh -21.6, Efa HMGR inh 19.7*, PMI act hi M6P 1 and PMI activator 1.
COc1cc(C(=O)N2CCN(c3ccccc3)CC2)c([N+](=O)[O-])cc1OC was read as m-calpain inh -16.4, Rad51 HR inh 3.7, Efa HMGR inh -11.2, PMI act hi M6P 0.9 and PMI activator 0.9.
Screening CCCc1ccc(-c2cc(NC(=O)CSc3nnc(N)s3)n(-c3ccccc3)n2)cc1 returned m-calpain inh 25.2, Rad51 HR inh 2.5, Efa HMGR inh -5.1, PMI act hi M6P 0.8 and PMI activator 0.8.
Screening CC(C)n1nc(Cc2cccc3ccccc23)c(C#N)c1N returned Rad51 HR inh 0.4.
For Cc1[nH]c2ccccc2c1CCN(Cc1cccnc1)C(=S)Nc1ccc(F)cc1 the results were m-calpain inh 64.1*, Rad51 HR inh 5.7, Efa HMGR inh -1.5, PMI act hi M6P 0.9 and PMI activator 1.
`O=C(Nc1ccc(F)cc1)C1CC(=O)n2ncnc2N1` (stereo not given) gave m-calpain inh 6.7, Rad51 HR inh 1.1, Efa HMGR inh -3.5, PMI act hi M6P 1.1 and PMI activator 1.
Screening O=C(Nc1ccccc1Oc1ccccc1)C1CCCC1 returned m-calpain inh 21.7, Rad51 HR inh 26.8, Efa HMGR inh 2.1, PMI act hi M6P 0.9 and PMI activator 1.
Screening Cn1cc(CC(=O)NCCN2CCOCC2)c2ccccc21 returned m-calpain inh -7.9, Rad51 HR inh 0.2, Efa HMGR inh -0.8, PMI act hi M6P 0.9 and PMI activator 1.
O=C(O)c1cccc(N2C(=O)/C(=C/c3ccc(SCc4ccc(Cl)cc4)o3)SC2=S)c1 was read as m-calpain inh 69.3*, Rad51 HR inh -133.9, Efa HMGR inh -1.1, PMI act hi M6P 0.3 and PMI activator 0.3.
`O=C(COC(=O)CNC(=O)c1ccccc1F)Nc1cccnc1Cl` gave m-calpain inh -3.4, Rad51 HR inh -4.8, Efa HMGR inh -3.5, PMI act hi M6P 1.1 and PMI activator 1.1.
CCOC(=O)c1c(C)[nH]c(C(=O)C(C)Cl)c1C (stereo not given) was read as m-calpain inh -6.9, Rad51 HR inh -1.0, Efa HMGR inh 9.8*, PMI act hi M6P 1.2 and PMI activator 1.3.
Screening O=C(NCC(=O)N(Cc1cccs1)C(C(=O)NC1CCCCC1)c1ccncc1)c1ccco1 (stereo not given) returned m-calpain inh -27.7, Rad51 HR inh -3.4, Efa HMGR inh 10.9*, PMI act hi M6P 1 and PMI activator 1.
CCOc1cc(/C=N/NC(=O)c2ccncc2)ccc1OS(C)(=O)=O was read as m-calpain inh 105.6*, Rad51 HR inh -3.6, Efa HMGR inh -4.8, PMI act hi M6P 1 and PMI activator 1.
For O=S1(=O)C=C(SCc2ccc(Cl)c(Cl)c2)Nc2ccccc21 the results were m-calpain inh 53.0*, Rad51 HR inh -1.4, Efa HMGR inh -0.6, PMI act hi M6P 1 and PMI activator 1.
Screening Cc1cccc(C)c1N1CCN(C(=O)N2CCCCC2)CC1 returned m-calpain inh 12.2, Rad51 HR inh -4.7, Efa HMGR inh 14.4*, PMI act hi M6P 2* and PMI activator 1.6.
For COc1cc(CN2CCN(c3cc(C)ccc3C)CC2)cc([N+](=O)[O-])c1O the results were Rad51 HR inh 6.0.
Cc1cccc(Oc2ccc(S(=O)(=O)N3CCCCC3)cc2N)c1 was read as m-calpain inh 45.5, Rad51 HR inh -1.7, Efa HMGR inh -2.0, PMI act hi M6P 0.8 and PMI activator 0.9.
For COc1ccc(CN2CCNC(=O)C2CC(=O)NCCc2c[nH]c3ccccc23)c(OC)c1 (stereo not given) the results were m-calpain inh -52.5, Rad51 HR inh 3.6, Efa HMGR inh -14.7, PMI act hi M6P 0.7 and PMI activator 0.9.
For Cc1cc(=O)c2cccc(Br)c2[nH]1 the results were m-calpain inh -11.1, Rad51 HR inh 0.5, Efa HMGR inh 11.5*, PMI act hi M6P 1 and PMI activator 0.9.
Screening Cc1nnc(Sc2cc(NCCCO)c([N+](=O)[O-])c3nonc23)s1 returned m-calpain inh 31.6, Rad51 HR inh -2.8, Efa HMGR inh 0.6, PMI act hi M6P 0.6 and PMI activator 0.7.
`OC(CNCCCCNCC(O)C(F)(F)F)C(F)(F)F` (stereo not given) gave m-calpain inh -0.4, Rad51 HR inh 23.2, Efa HMGR inh -4.8, PMI act hi M6P 1 and PMI activator 1.
`CCOC(=O)C1=C(C)NC2=C(C(=O)CC(C)(C)C2)C1c1ccc2c(c1)CCCN2C` (stereo not given) gave m-calpain inh -33.9, Rad51 HR inh -15.2, Efa HMGR inh -8.0, PMI act hi M6P 2* and PMI activator 1.5.
For C/C(=N\Nc1ccccc1)c1c(O)cc(C)oc1=O the results were m-calpain inh 23.9, Rad51 HR inh 3.6, Efa HMGR inh 3.5, PMI act hi M6P 2.6* and PMI activator 1.9.
Screening CC(C(=O)Nc1ccc(S(=O)(=O)N2CCCCC2)cc1)N1CCN(c2ccccn2)CC1 (stereo not given) returned m-calpain inh 18.9, Rad51 HR inh 2.0, Efa HMGR inh 1.7, PMI act hi M6P 1 and PMI activator 1.1.
For Cc1ccc(C(=O)N(Cc2ccccc2)C(C)(C)C)cc1C the results were m-calpain inh 50.0*, Rad51 HR inh 21.8, Efa HMGR inh -0.3, PMI act hi M6P 1.1 and PMI activator 1.1.
COc1ccnc(Oc2ccccc2)c1C(N)=O was read as m-calpain inh -17.1, Rad51 HR inh 21.0, Efa HMGR inh -2.0, PMI act hi M6P 0.9 and PMI activator 0.8.
